Measured values from ChEMBL document CHEMBL3272290, “Contragestational agents. 1. Steroidal O-aryloximes” (J Med Chem, 1977).

System: Rattus norvegicus
Experiment: Antifertility activity in Wistar rat assessed as inhibition of preimplantive gestation by measuring resorptions at 40 mg/kg, po administered in days 9 to 12 of pregnancy measured on day 21
Type: functional
Set-up: scale not given: the % may be the effect or the level left
In short: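 Groups of five pregnant female Wistar-derived rats dosed orally on days 9–12 of pregnancy, in sesame oil at 0.5 mL per 200 g body weight. Read-out was the percentage of resorptions.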

SMILES | Activity [%]
C[C@]12CC[C@H]3[C@@H](CCC4=C/C(=N/Oc5ccc([N+](=O)[O-])cc5)CC[C@@]43C)[C@@H]1CC[C@@H]2O | 93.8
C[C@]12CC[C@H]3[C@@H](CCC4=C/C(=N/Oc5ccccc5[N+](=O)[O-])CC[C@@H]43)[C@@H]1CC[C@@H]2O | 11.9
C[C@]12CC[C@H]3[C@@H](CCC4=C/C(=N/Oc5ccc(C(F)(F)F)cc5)CC[C@@]43C)[C@@H]1CC[C@@H]2O | 11.8
C[C@]12CC[C@H]3[C@@H](CCC4=C/C(=N/Oc5ccccn5)CC[C@@]43C)[C@@H]1CC[C@@H]2O | 75.9
C[C@]12CC/C(=N\Oc3ccc([N+](=O)[O-])cc3Cl)C[C@@H]1CC[C@@H]1[C@@H]2CC[C@]2(C)[C@@H](O)CC[C@@H]12 | 5.8
C[C@]12CC/C(=N\Oc3ccc(C#N)cc3)C[C@@H]1CC[C@@H]1[C@@H]2CC[C@]2(C)[C@@H](O)CC[C@@H]12 | 12.9
CC(=O)O[C@H]1CC[C@H]2[C@@H]3CC[C@H]4C/C(=N/Oc5ccccc5[N+](=O)[O-])CC[C@]4(C)[C@H]3CC[C@]12C | 4
C[C@]12CC/C(=N\Oc3ccccc3)C[C@@H]1CC[C@@H]1[C@@H]2CC[C@]2(C)[C@@H](O)CC[C@@H]12 | 1.9
C[C@]12CC[C@H]3[C@@H](CCC4=C/C(=N/Oc5ccccc5)CC[C@@H]43)[C@@H]1CC[C@@H]2O | 100
Cc1cc(O/N=C2\CC[C@@]3(C)[C@@H](CC[C@@H]4[C@@H]3CC[C@]3(C)[C@@H](O)CC[C@@H]43)C2)ccc1[N+](=O)[O-] | 13.1
Cc1cc([N+](=O)[O-])ccc1O/N=C1\CC[C@@]2(C)[C@@H](CC[C@@H]3[C@@H]2CC[C@]2(C)[C@@H](O)CC[C@@H]32)C1 | 5.7
C[C@]1(O)CC[C@H]2[C@@H]3CC[C@H]4C/C(=N/Oc5ccc([N+](=O)[O-])cc5[N+](=O)[O-])CC[C@@H]4[C@H]3CC[C@@]21C | 9.5
C[C@]12CC/C(=N\Oc3ccc([N+](=O)[O-])cc3)C[C@@H]1CC[C@@H]1[C@@H]2CC[C@]2(C)[C@@H](O[N+](=O)[O-])CC[C@@H]12 | 30.8
C[C@]12CC/C(=N\Oc3ccc([N+](=O)[O-])cn3)C[C@@H]1CC[C@@H]1[C@@H]2CC[C@]2(C)[C@@H](O)CC[C@@H]12 | 6
C[C@]12CC/C(=N\Oc3ccccn3)C[C@@H]1CC[C@@H]1[C@@H]2CC[C@]2(C)[C@@H](O)CC[C@@H]12 | 0
CC(=O)O[C@H]1CC[C@H]2[C@@H]3CCC4C/C(=N/Oc5ccc([N+](=O)[O-])cc5)C=C[C@]4(C)[C@H]3CC[C@]12C (some centres not stated) | 2
C[C@]12CC[C@H]3[C@@H](CC[C@H]4C/C(=N/Oc5ccc([N+](=O)[O-])cc5[N+](=O)[O-])CC[C@@H]43)[C@@H]1CC[C@@H]2O | 16.4
C[C@]12CC/C(=N\OCc3ccccc3)C[C@@H]1CC[C@@H]1[C@@H]2CC[C@]2(C)[C@@H](O)CC[C@@H]12 | 13.3
C[C@@]12CCC[C@H]1[C@@H]1CC[C@H]3C/C(=N/Oc4ccc([N+](=O)[O-])cc4)CC[C@]3(C)[C@H]1CC2 | 0
C#C[C@]1(O)CC[C@H]2[C@@H]3CC[C@H]4C/C(=N/Oc5ccc([N+](=O)[O-])cc5)CC[C@]4(C)[C@H]3CC[C@@]21C | 76.9
C[C@]12CC/C(=N\Oc3ccc([N+](=O)[O-])cc3)C[C@H]1CC[C@@H]1[C@@H]2CC[C@]2(C)[C@@H](O)CC[C@@H]12 | 10.9
C[C@]12CC/C(=N\Oc3ccc([N+](=O)[O-])cc3)C[C@@H]1CC[C@@H]1[C@@H]2CC[C@@]2(C)[C@H]1CC[C@]2(C)O | 14.7
